Tests used:
Nucleic Acid [1] = test: Induction of Escherichia coli pUC19 DNA cleavage assessed as conversion of supercoiled DNA to nicked form of DNA at 40 uM […] by ethidium bromide staining; format: nucleic-acid assay
Procedure, shortened: (§1)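 pUC-19 plasmid DNA photolysed at 365 nm for 2 h in 1:9 DMSO:Tris buffer ([…], pH 7.2) with test compound at 40–80 μM, 37 °C. A control lane without compound and dark-incubated samples were run alongside. Cleavage read by gel separation as the percentage of supercoiled (Form I) DNA converted to nicked (Form II) and linear (Form III) forms.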

Nucleic Acid [2] = test: Induction of Escherichia coli pUC19 DNA cleavage assessed as conversion of supercoiled form of DNA to nicked and linear form of DNA at 80 uM treated after 2 hrs before UV-vis irradiation measured after 1 hr by ethidium bromide staining
Nucleic Acid [3] = test: Induction of Escherichia coli pUC19 DNA cleavage assessed as conversion of supercoiled DNA to nicked form of DNA at 60 uM treated after 2 hrs before UV-vis irradiation measured after 1 hr by ethidium bromide staining; format: nucleic-acid assay; procedure, shortened: as §1

| Activity (Nucleic Acid [1]) | Activity (Nucleic Acid [2]) | Activity (Nucleic Acid [3]) | Structure (SMILES) |
| --- | --- | --- | --- |
| 20% | 85% | 50% | Clc1nc2ccccc2cc1C1CC(c2ccccc2)=NO1 (stereo unspecified) |
| 20% | 85% | 50% | Cc1ccc(C2=NOC(c3cc4ccccc4nc3Cl)C2)cc1 (stereo unspecified) |
| 20% | 85% | 50% | Clc1nc2ccccc2cc1C1CC(c2ccc(Br)cc2)=NO1 (stereo unspecified) |
| 20% | 85% | 50% | Clc1ccc(C2=NOC(c3cc4ccccc4nc3Cl)C2)cc1 (stereo unspecified) |

More lines, now with the values behind:

| Structure (SMILES) | Activity (Nucleic Acid [1]) | Activity (Nucleic Acid [2]) | Activity (Nucleic Acid [3]) |
| --- | --- | --- | --- |
| Oc1ccc(C2=NOC(c3cc4ccccc4nc3Cl)C2)cc1 (stereo unspecified) | 20% | 85% | 50% |
| COc1ccc(C2=NOC(c3cc4ccccc4nc3Cl)C2)cc1 (stereo unspecified) | 20% | 85% | 50% |
| O=[N+]([O-])c1ccc(C2=NOC(c3cc4ccccc4nc3Cl)C2)cc1 (stereo unspecified) | 20% | 85% | 50% |

Reference: ChEMBL document CHEMBL2086287, “An efficient one-pot synthesis and photoinduced DNA cleavage studies of 2-chloro-3-(5-aryl-4,5-dihydroisoxazol-3-yl)quinolines” (Bioorg Med Chem Lett, 2012)
